According to paper PMC6299372 (International Journal of Biological Sciences, 2018):

Experiments:
MsepCSP5 = target: T1, MsepCSP5 (Mythimna separata, UniProt A0A5H2NAD7); assay: Fluorescence competitive binding assay with the probe 1-NPN; details: for IC50: displacement of 1-NPN from MsepCSP5; for Ki: Ki = IC50/(1+[1-NPN]/K1-NPN); for Kd: dissociation constant (Kd) of MsepCSP5/1-NPN complex, Scatchard plot
T1 sequence (A0A5H2NAD7 1-127): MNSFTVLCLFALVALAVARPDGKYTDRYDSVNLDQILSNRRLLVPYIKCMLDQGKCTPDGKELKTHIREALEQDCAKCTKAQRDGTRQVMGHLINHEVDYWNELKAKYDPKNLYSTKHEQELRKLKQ
Summary of the method: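 Recombinant MsepCSP5 was expressed in E. coli BL21(DE3) as inclusion bodies, refolded, Ni-affinity purified, and His-tag cleaved with enterokinase, then dialyzed into Tris-HCl at pH 5.0 or 7.4. Protein at 2 μM in 30 mM Tris-HCl was titrated with 1-NPN (0–20 μM final). Ex 337 nm, Em 360–600 nm, 25°C. Ligand stocks were in methanol. Kd came from Scatchard plots, and Ki from IC50 corrected for 1-NPN. Three independent replicates.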

M. separata [1] = assay: Post-RNAi Y-tube olfactometer bioassay; assay type: in vivo, Mythimna separata; details: 72 h old moths of both sexes, after RNAi
Summary of the method: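 Seven-day-old pupae were injected with dsMsepCSP5 (1 µl of 2.5 µg µL-1) into abdominal segments 3–4. Non-injected and dsGFP-injected pupae served as controls. Pupae were held at 25±1°C and 70±5% RH until eclosion. 72 h-old moths of both sexes were tested in the same Y-tube assay (two volatiles, 10 µl vs liquid paraffin, 10 min per moth). 30 females and 30 males per volatile.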

M. separata [2] = assay: Y-tube olfactometer behavioral bioassay; assay type: in vivo, Mythimna separata; details: for behavioral response of M. separata to the volatile (in words): male and female moths; for males attracted to / preferring the volatile: male moths; for males attracted to / preferring the volatile / females attracted to / preferring the volatile: volatile vs liquid paraffin control, 10 µl volatile; for females attracted to / preferring the volatile: female moths
Summary of the method: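 Y-tube olfactometer with arms 3.0 cm × 26 cm, charcoal-filtered humidified air at 6.0 L min-1. 10 µl volatile on 10×10 mm filter paper was set against a liquid paraffin control. Three-day-old moths were isolated about 30 min beforehand, and separate olfactometers were used per sex. Each moth had 10 min to respond. Tests ran in the dark under orange light, 1–2 h after sunset, at 25±1°C and 70±5% RH. 30 females and 30 males per volatile.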

| Compound | IC50 (MsepCSP5; IC50, pH 5.0) [µM] | IC50 (MsepCSP5; IC50, pH 7.4) [µM] | Ki (MsepCSP5; Ki, pH 5.0) [µM] | Ki (MsepCSP5; Ki, pH 7.4) [µM] | binding affinity to MsepCSP5 (in words) (MsepCSP5; pH 5.0) | also measured |
| --- | --- | --- | --- | --- | --- | --- |
| C=CC(O)CCCCC (stereo not shown) [1-Octen-3-ol] | 9.13 | 16.2 | 4.36 | 6.43 | high binding affinity | preference of dsMsepCSP5-treated moths for the volatile (in words) (M. separata [1]): non-significant preference |
| CCCCCCCCCCCCCCCCCCC [Nonadecane] | 15 | 49.3 | 7.15 | 19.5 |  |  |
| CCC/C=C/CO [Trans-2-hexen-1-ol] | 17 | 34.2 | 8.1 | 13.5 | high binding affinity |  |
| CCCCCCCCCC(C)=O [2-Undecanone] | 5.15 | 21.6 | 2.46 | 8.56 |  | behavioral response of M. separata to the volatile (in words) (M. separata [2]): no obvious preference |
| CC12CCC(CC1)C(C)(C)O2 [Eucalyptol] | 9.31 | 14.6 | 4.45 | 5.79 | high binding affinity |  |
| CCCCCC(C)O (stereo not shown) [2-Heptanol] | 7.95 | 63 | 3.8 | 24.9 | high binding affinity | males attracted to / preferring the volatile (M. separata [2]): 80% |
| CCCCCCCC [Octane] | 7.17 | 23.6 | 3.42 | 9.34 |  |  |
| CCCCCCCCCCCCCCCC [Hexadecane] | 74.3 | 58.3 | 35.5 | 23.1 |  |  |
| OC1CCCCC1 [Cyclohexanol] | 71.5 | 136 | 34.2 | 54 |  |  |
| CC/C=C\CCOC(C)=O [Cis-3-hexenyl acetate] | 13 | 32.4 | 6.22 | 12.8 |  |  |
| Cc1ccc(C(C)C)cc1 [4-lsopropyltoluene] |  |  |  |  |  | Ki (MsepCSP5; pH 5.0): 14.4 µM; IC50 (MsepCSP5; pH 5.0): 30.2 µM; Ki (MsepCSP5; pH 7.4): 20.7 µM; IC50 (MsepCSP5; pH 7.4): 52.3 µM |
| C=C(C)[C@H]1CC=C(C)CC1 [R-(+)-Limonene] |  |  |  |  |  | Ki (MsepCSP5; pH 5.0): 5.18 µM; IC50 (MsepCSP5; pH 5.0): 10.8 µM; Ki (MsepCSP5; pH 7.4): 15 µM; IC50 (MsepCSP5; pH 7.4): 37.9 µM |
| CCC(O)CC [3-Pentanol] | 14 | 29.8 | 6.71 | 11.8 | high binding affinity | females attracted to / preferring the volatile (M. separata [2]): 80%; preference of dsMsepCSP5-treated moths for the volatile (in words) (M. separata [1]): non-significant preference |
| CC1=CC=C(C(C)C)CC1 [α -Terpinene] |  |  |  |  |  | Ki (MsepCSP5; pH 5.0): 8.19 µM; IC50 (MsepCSP5; pH 5.0): 17.2 µM; Ki (MsepCSP5; pH 7.4): 8.77 µM; IC50 (MsepCSP5; pH 7.4): 22.2 µM |
| CC1=CCC(=C(C)C)CC1 [Terpinolene] | 8.27 | 43.8 | 3.95 | 17.4 |  |  |
| CCC/C=C/C=O [Trans-2-hexenal] | 43.4 | 22.9 | 20.7 | 9.08 | moderate binding |  |
| Farnesene |  |  |  |  |  | Ki (MsepCSP5; pH 5.0): 35.6 µM; IC50 (MsepCSP5; pH 5.0): 74.7 µM; Ki (MsepCSP5; pH 7.4): 21.5 µM; IC50 (MsepCSP5; pH 7.4): 54.4 µM |

| Compound | IC50 (MsepCSP5; IC50, pH 5.0) [µM] | IC50 (MsepCSP5; IC50, pH 7.4) [µM] | Ki (MsepCSP5; Ki, pH 5.0) [µM] | Ki (MsepCSP5; Ki, pH 7.4) [µM] | binding affinity to MsepCSP5 (in words) (MsepCSP5; pH 5.0) | also measured |
| --- | --- | --- | --- | --- | --- | --- |
| C=CC(C)(O)CCC=C(C)CCC=C(C)C (mixture of isomers) [Nerolidol] | 13 | 18.3 | 6.2 | 7.23 | high binding affinity |  |
| CCCCCCCCCCCCCC [Tetradecane] | 21.7 | 20.8 | 10.4 | 8.22 |  |  |
| COC(=O)c1ccccc1 [Methyl benzoate] | 10.8 | 47.5 | 5.18 | 18.8 |  | females attracted to / preferring the volatile (M. separata [2]): 70%; behavioral response of M. separata to the volatile (in words) (M. separata [2]): strong positive responses; males attracted to / preferring the volatile (M. separata [2]): 67% |
| CCCCCC=O [Hexanal] | 9.28 | 21.4 | 4.43 | 8.46 | high binding |  |
| CCCCCCCCCCCC=O [Dodecyl aldehyde] |  |  |  |  | high binding | Ki (MsepCSP5; pH 5.0): 7.17 µM; IC50 (MsepCSP5; pH 5.0): 15 µM; Ki (MsepCSP5; pH 7.4): 6.86 µM; IC50 (MsepCSP5; pH 7.4): 17.3 µM |
| CC(=O)/C=C/C1=C(C)CCCC1(C)C [β-Lonone] |  |  |  |  |  | Ki (MsepCSP5; pH 5.0): 2.09 µM; IC50 (MsepCSP5; pH 5.0): 4.38 µM; Ki (MsepCSP5; pH 7.4): 5.06 µM; IC50 (MsepCSP5; pH 7.4): 12.8 µM |
| CCCCCCCCCCCC(C)=O [2Tridecanone] | 10.4 | 13.9 | 4.95 | 5.51 |  |  |
| c1ccc(Nc2cccc3ccccc23)cc1 [1-NPN, N-phenyl-1-naphthylamine, reference compound] |  |  |  |  |  | Kd (MsepCSP5; pH 5.0): 2.91 µM; Kd (MsepCSP5; pH 7.4): 3.65 µM |
| CC1=CC[C@@](O)(C(C)C)CC1 [(-)-Terpinen-4-ol] |  |  |  |  |  | Ki (MsepCSP5; pH 5.0): 4.33 µM; IC50 (MsepCSP5; pH 5.0): 9.07 µM; Ki (MsepCSP5; pH 7.4): 13.6 µM; IC50 (MsepCSP5; pH 7.4): 34.4 µM |
| CCCCCCCCCCCCCCCCCCCC [Eicosane] | 15.2 | 47.8 | 7.25 | 18.9 |  |  |
| CCCCCCCCCCCCC [Tridecane] | 478 | 522 | 228 | 207 |  |  |
| C=CC(C)(O)CCC=C(C)C (stereo not shown) [Linalool] | 41.3 | 65.3 | 19.7 | 25.8 |  |  |
| CCOC(C)=O [Ethylacetate] | 8.84 | 19.4 | 4.22 | 7.67 |  |  |
| CC/C=C\CCO [Cis-3-hexen-1-ol] | 727 | 227 | 347 | 89.7 |  |  |
| CCCCCC [Hexane] | 18.6 | 14.9 | 8.9 | 5.89 |  |  |
| CC1=CC[C@@H](C(C)(C)O)CC1 [α -Terpineol] | 12.6 | 198 | 6.02 | 78.3 | high binding affinity |  |
